An excerpt weighted towards active compounds, which were near 3.6% of everything screened.
ZTA counter: blocks Epstein-Barr virus ZTA, an EBNA-1 counter-screen; inhibition, % at 11 µM; ZTA-DNA binding, fluorescence polarization; AID 2234; actives 0.15% (n = 320,000); in the data active = inhibition above about 33%
Target sequence (P03206 whole entry, looked up): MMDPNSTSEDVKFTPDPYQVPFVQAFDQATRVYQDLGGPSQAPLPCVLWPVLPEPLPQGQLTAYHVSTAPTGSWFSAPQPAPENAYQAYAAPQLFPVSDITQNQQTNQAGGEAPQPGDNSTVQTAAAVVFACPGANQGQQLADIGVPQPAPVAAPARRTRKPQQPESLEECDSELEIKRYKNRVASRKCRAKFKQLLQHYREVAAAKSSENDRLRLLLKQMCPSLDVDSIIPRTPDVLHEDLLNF
NR3A LBD binder: modulators (binders) of human NR3A ligand-binding domain | NR3A LBD differential scanning fluorimetry, Tm shift; 0% = protein alone, 100% = glycine-bound protein | Tm shift relative to glycine control, % at 25 µM | actives 2.5% (n = 340,000) | AID 1259313;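 active = melting temperature shift of at least 10% of the positive control shift, at one fixed dose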
FGF22 binding: binders of recombinant human FGF22 by thermal shift. AID 651658. SYPRO orange fluorescence; percent of sucrose octasulfate shift, DMSO zero. activity (Tm shift, normalised), % at 9.99 µM. Q9HCT0. actives 1.5% (n = 340,000);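 active = mean Tm shift, scaled 0 neutral to 100 positive control, at about 1.3% or above, every replicate too, limit read from the data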
Target sequence (Q9HCT0 whole entry, looked up): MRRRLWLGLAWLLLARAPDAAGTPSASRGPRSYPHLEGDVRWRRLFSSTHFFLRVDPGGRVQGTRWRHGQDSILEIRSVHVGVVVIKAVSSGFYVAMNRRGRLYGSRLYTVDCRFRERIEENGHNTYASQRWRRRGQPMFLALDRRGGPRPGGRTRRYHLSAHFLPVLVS
EBNA-1 inhibitor: blocks EBNA-1 binding to DNA. inhibition, % at 14.8 µM. actives 0.34% (n = 300,000). EBNA-1 DNA binding, fluorescence polarization. AID 1950; in the data active = inhibition above about 28%
NS3 helicase inh: HCV NS3 helicase inhibition; AID 1800; NS3 helicase DNA unwinding, Cy5 molecular beacon fluorescence; actives 0.56% (n = 290,000); inhibition, % at 10.9 µM;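 active = inhibition above the mean of all tested compounds plus 3 SD, set per campaign, cut at about 35% in these data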;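 note: 0% = DMSO wells and 100% = thioflavine S control wells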
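Control set: DMSO versus 110 µM thioflavine S; Material: NS3 helicase fragment of HCV; Measured by: Cy5 fluorescence at 0 and 60 min, beacon hairpin quenching; Read-out basis: percent inhibition from t60/t0 fluorescence ratio; Times: reaction time 60 min, 25 °C; Repeats: single replicate; Compound dosing: single dose, 10.9 µM nominal final, DMSO 0.8% final.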
DNA FID counter-1: fluorescent intercalator displacement, NS3 helicase counter-screen | DNA fluorescent intercalator displacement, fluorescence | inhibition, % at 7.9 µM | actives 0.17% (n = 290,000);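 note: 0% = vehicle and 100% = reference compound; higher means more ethidium bromide displaced from hairpin DNA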
NS3 hel confirm: confirmation of Hepatitis C virus NS3 helicase inhibitors; shares compounds with NS3 helicase inh; NS3 helicase DNA unwinding, Cy5 molecular beacon fluorescence; inhibition, % at 10.9 µM; actives 31% (n = 1,600); AID 1943;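 active = inhibition above the mean of all tested compounds plus 3 SD, cutoff set per campaign, cut at about 36% in these data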
DNA FID counter-2: displaces DNA intercalator in HCV helicase counter-screen | shares compounds with NS3 helicase inh | DNA fluorescent intercalator displacement, fluorescence | actives 4% (n = 1,600) | inhibition, % at 7.9 µM | AID 1945;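 note: 0% = vehicle and 100% = reference compound; higher means more displacement of ethidium bromide from the DNA hairpin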
DNA FID DR: DNA intercalator displacement in dose response; shares compounds with NS3 helicase inh; 120 tested, under 10 active; IC50, µM; AID 2172; fluorescent intercalator displacement from DNA, fluorescence; call rule not given here
Starred values were filed as active, the others as inactive; x = not tested or not shown. Cut-off read from the data, not from the text of the source, unless noted: active = inhibition above about 37%; inactive = the rest.

SMILES	ZTA counter	NR3A LBD binder	FGF22 binding	EBNA-1 inhibitor	NS3 helicase inh	DNA FID counter-1	NS3 hel confirm	DNA FID counter-2	others
O=C(COC(=O)CCc1c[nH]c2ccccc12)NCc1ccccc1	7	12*	0	3	43*	-26	9	-26
Cc1ccc(S(=O)(=O)Nc2ccc3c(c2)C(=O)N([C@@H](C)CO)C[C@H](C)[C@H](CN(C)S(=O)(=O)c2cn(C)cn2)O3)cc1	x	x	0	x	x	x	x	x
COCC(=O)Nc1ccc2c(c1)[C@@H]1C[C@H](CC(=O)NCC(F)(F)F)O[C@H](CO)[C@@H]1O2	x	x	0	x	x	x	x	x
CCCCCCOc1ccc(C(=O)O)cc1C#N	0	2	x	14	38*	-25	16	-8
N#Cc1cccc(NC(=O)c2ccccc2C(=O)O)c1	0	-1	x	3	3	2	x	x
COc1ccc(C2=NN(c3nc4ccccc4s3)C(=O)/C2=C\N(C)C)cc1	15	-3	x	11	47*	-33	18	-5
CCc1ccc(NC(=O)Nc2cccs2)cc1	6	9	x	-17	44*	-8	-15	12
C[C@H]1CCCCO[C@@H](CN(C)C(=O)CCC(F)(F)F)[C@@H](C)CN([C@@H](C)CO)C(=O)c2cc(NS(=O)(=O)c3cn(C)cn3)ccc2O1	x	x	0	x	x	x	x	x
Cn1c(=NC(=O)c2ccc(S(=O)(=O)N3CCCc4ccccc43)cc2)sc2cc(S(C)(=O)=O)ccc21	-14	-2	x	-7	1	-3	x	x
Cc1ccccc1-c1ccc2c(c1)O[C@H](CN(C)Cc1ccc(C(=O)O)cc1)[C@@H](C)CN([C@@H](C)CO)S2(=O)=O	x	x	0	x	x	x	x	x
O=C(/C=C\c1ccc(-c2ccccc2)o1)c1ccccc1	1	-5	x	-4	40*	-16	17	53*
COc1cccc(/C=N/NC(=O)c2ccc([N+](=O)[O-])cc2Cl)c1O	0	-1	x	3	-7	-5	x	x
C=CCN1C(=O)/C(=c2\sc3nc(=O)c(Cc4ccc(OC)c(OC)c4)nn3c2=O)c2ccccc21	-7	0	0	-2	46*	-19	-2	-4
C=CCn1c(SCC(C)=O)nc2scc(-c3ccco3)c2c1=O	6	-2	0	3	39*	-31	-1	4
CNc1ccccc1C(C)(C)c1cc(-c2ccco2)n[nH]1	-16	x	0	-3	41*	-5	-9	-27
CCOC(=O)C(=CNc1cc(Cl)c(-c2ccco2)c(Cl)c1)C(=O)OCC	6	2	0	4	46*	-14	-5	-20
O=C(O)c1ccc2c(c1)[C@@H]1C=CC[C@@H]1[C@H](c1ccccn1)N2	80*	-1	x	20	59*	-20	60*	3
Cc1ccc(CSCC2Nc3ccc(C(=O)N4CCN(c5cccc(C)c5)C(C)C4)cc3NC2=O)cc1 (configuration not stated)	10	x	x	0	38*	-34	-9	-36
CCONC(=O)Nc1ccccc1	5	0	x	-5	-1	0	x	x
COc1ccc2c3c(n(C)c2c1)[C@@H](CO)N(C(=O)C1CCCC1)CC31CCN(Cc2cccc(F)c2)CC1	x	x	1	x	x	x	x	x
Clc1cccc(C2Nc3cccc4cccc(c34)N2)c1	2	-1	0	-14	55*	0	-10	13
COC(=O)CS(=O)(=O)c1cc(Br)cc2c1N(C(C)=O)CC2	19	-4	x	12	-10	-3	x	x
COc1cc(/C=C2/S/C(=N/S(=O)(=O)c3ccccc3)NC2=O)c([N+](=O)[O-])cc1OC	7	-3	x	2	15	-9	x	x

Screens (PubChem BioAssay)
